Article PMC6929040 (ACS Synthetic Biology, 2019)
Entries after “also recorded” stand apart in the source; their conditions may differ.

What was measured:
human 5-HTR4b = human 5-HTR4b (Homo sapiens, UniProt Q13639); experiment: Luciferase-based 5-HTR4b assay in yeast; format: cell-based; conditions: for confirmation as 5-HTR4b ligand by dose response curves: 5-HTR4b assay strain vs control strain with blank plasmid in lieu of 5-HTR4b; for natural products library screening result (Z-score normalized to serotonin): 803-member library; for natural products library screening result (Z-score normalized to serotonin) / anti-infection library screening result (Z-score): singlets; for anti-infection library screening result (Z-score): 403-member library
Chain of human 5-HTR4b (Q13639 whole entry): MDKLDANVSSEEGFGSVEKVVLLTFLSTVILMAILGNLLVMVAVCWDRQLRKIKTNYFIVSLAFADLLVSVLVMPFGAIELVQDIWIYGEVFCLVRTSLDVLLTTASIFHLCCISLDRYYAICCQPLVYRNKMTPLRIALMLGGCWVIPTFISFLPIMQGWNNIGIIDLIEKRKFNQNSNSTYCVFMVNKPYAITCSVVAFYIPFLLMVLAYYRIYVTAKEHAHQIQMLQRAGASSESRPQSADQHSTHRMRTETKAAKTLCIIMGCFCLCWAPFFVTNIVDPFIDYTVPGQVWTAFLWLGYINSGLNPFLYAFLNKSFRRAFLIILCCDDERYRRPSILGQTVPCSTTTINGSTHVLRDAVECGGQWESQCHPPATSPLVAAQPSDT

[1] = system: human colon epithelial cells (Caco-2); experiment: Colon cell wound healing scratch assay; format: cell-based; conditions: Caco-2 scratch assay, 10 μM, 48 h, vs PBS control
yeast (PPY1808) = experiment: Toxicity assessment in yeast; format: cell-based, Saccharomyces cerevisiae; conditions: yeast incubated 2.5 h, 0, 10 μM, 100 μM
[2] = system: human colon epithelial cells (Caco-2); experiment: Cell migration assay; format: cell-based; conditions: Caco-2, 10 μM, 48 h, vs PBS control
Summary of the method: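 Caco-2 cells grown at 37 °C, 5% CO2 in high-glucose DMEM with 10% FBS and 1% penicillin-streptomycin. Cells at (1–2) × 10^5 cells/mL were seeded into both wells of culture inserts and left overnight to attach. Inserts were then removed and cells washed twice with PBS. […] Imaged at 0, 24 and 48 h, and the cell-free zone was measured.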

SMILES | confirmation as 5-HTR4b ligand by dose response curves (human 5-HTR4b) | natural products library screening result (Z-score normalized to serotonin) (human 5-HTR4b; 10 μM) | other results
O=C(O)CCCc1c[nH]c2ccccc12 [3-indolebutyric acid] | could not confirm | hits | –
NC(Cc1c[nH]c2ccc(O)cc12)C(=O)O [5-HTP, D/L-5-hydroxytryptophan] | confirmed | hits | –
N[C@@H](Cc1c[nH]c2ccc(O)cc12)C(=O)O [L-5-HTP, L-5-hydroxytryptophan] | – | hits | –
O=c1cc(-c2ccccc2)oc2cc(O)c(O)c(O)c12 [baicalein] | could not confirm | hits | –
COc1ccc(-c2oc3c(CC=C(C)C)c(O)cc(O)c3c(=O)c2O[C@@H]2O[C@@H](C)[C@H](O)[C@@H](O)[C@H]2O)cc1 [baohuoside I] | could not confirm | hits | –
CC1(C)C2CCC1(C)C(O)C2 (centres unmarked) [borneol] | could not confirm | – | anti-infection library screening result (Z-score) (human 5-HTR4b; 1 μM): hits
CCOc1ccc2nc3cc(N)ccc3c(N)c2c1 [ethacridine] | – | – | wound healing [1]: did not result in a significant increase; anti-infection library screening result (Z-score) (human 5-HTR4b; 10 μM): hits; toxicity to yeast (yeast (PPY1808)): toxic at high concentrations; cell motility (cell migration) [2]: did not result in a significant increase
CC[n+]1c(-c2ccccc2)c2cc(N)ccc2c2ccc(N)cc21 [ethidium bromide] | could not confirm | – | anti-infection library screening result (Z-score) (human 5-HTR4b; 10 μM): hits
O=c1c(-c2ccc(O)cc2)coc2cc(O[C@@H]3O[C@H](CO)[C@@H](O)[C@H](O)[C@H]3O)cc(O)c12 [genistin] | could not confirm | hits | –
O=C(CC1NCCCC1O)Cn1cnc2cc(Br)c(Cl)cc2c1=O (centres unmarked) [halofuginone] | – | hits | wound healing [1]: statistically significant increase in wound healing (P < 0.05); also recorded: statistically significantly different than the PBS control (P < 0.05); cell motility (cell migration) [2]: results only in increased wound healing
CN(C)CCc1ccc(O)cc1 [hordenine] | – | hits | wound healing [1]: statistically significant increase in wound healing (P < 0.05); also recorded: statistically significantly different than the PBS control (P < 0.05); anti-infection library screening result (Z-score) (human 5-HTR4b; 10 μM): hits; cell motility (cell migration) [2]: significantly (P < 0.01) increase cell motility; also recorded: statistically significantly different than the PBS control (P < 0.01)
CN[C@@H]1[C@@H](O)[C@@H](O[C@@H]2[C@@H](O)[C@H](O[C@H]3O[C@H](CN)[C@@H](O)[C@H](O)[C@H]3O)[C@@H](N)C[C@H]2NC(=O)[C@@H](O)CN)OC[C@]1(C)O [isepamicin] | could not confirm | – | anti-infection library screening result (Z-score) (human 5-HTR4b; 1 μM): hits
CCn1cc(C(=O)O)c(=O)c2ccc(C)nc21 [nalidixic acid] | could not confirm | hits | –
O=c1c2cc(O[C@@H]3O[C@H](CO)[C@@H](O)[C@H](O)[C@H]3O)c(O)cc2oc2cc(O)c([C@@H]3O[C@H](CO)[C@@H](O)[C@H](O)[C@H]3O)c(O)c12 [neomangiferin] | could not confirm | hits | –
O=C(Nc1ccc(O)cc1)c1ccccc1O [osalmid] | could not confirm | – | anti-infection library screening result (Z-score) (human 5-HTR4b; 1 μM): hits
Nc1ccc2cc3ccc(N)cc3nc2c1 [proflavine] | – | – | wound healing [1]: did not result in a significant increase; anti-infection library screening result (Z-score) (human 5-HTR4b; 10 μM): hits; toxicity to yeast (yeast (PPY1808)): toxic at high concentrations; cell motility (cell migration) [2]: did not result in a significant increase
Cc1nc(Nc2ccc(F)cc2)nc(N2CCc3ccccc3C2C)c1C (centres unmarked) [revaprazan] | – | – | wound healing [1]: statistically significant increase in wound healing (P < 0.05); also recorded: statistically significantly different than the PBS control (P < 0.05); anti-infection library screening result (Z-score) (human 5-HTR4b; 1 μM): hits; toxicity to yeast (yeast (PPY1808)): toxic at high concentrations; cell motility (cell migration) [2]: statistically significantly different than the PBS control (P < 0.01); cell motility (cell migration) ([2]; listed as Revaprazan): significantly (P < 0.01) increase cell motility
NCCc1c[nH]c2ccc(O)cc12 [serotonin] | – | hits | signal increase after activation (human 5-HTR4b; pH = 7, 100 mg/L serotonin, 2 h ligand incubation, 30 min luciferase substrate incubation): 38 fold
NCCc1c[nH]c2ccccc12 [tryptamine] | confirmed | hits | –
